From ChEMBL document CHEMBL4190362, “Synthesis, biological evaluation and quantitative structure-active relationships of 1,3-thiazolidin-4-one derivatives. A promising chemical scaffold endowed with high antifungal potency and low cytotoxicity” (Eur J Med Chem, 2017) come the findings set out here.

Assay type in all cases: functional
Test [1] has as its system [Candida] sake. The test can be described thus: Antifungal activity against Candida sake clinical isolates assessed as inhibition of microbial growth incubated for 24 hrs by broth microdilution method. Conditions: Fermentozyma sake. The procedure, abridged: (§1)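 Twenty-two clinical Candida isolates (8 C. albicans, 4 C. glabrata, 3 C. tropicalis, 3 C. krusei, 2 C. parapsilosis, 2 C. sake) were identified by colony morphology and biochemistry and subcultured at 35 °C for purity. Compounds were dissolved in DMSO and tested by broth microdilution in Sabouraud dextrose broth per NCCLS/CLSI/EUCAST guidance. Values are geometric mean MIC per species (µg/mL).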

Test [2] relates to Enterobacter. The test can be described thus: Antibacterial activity against Enterobacter spp. assessed as inhibition of microbial growth incubated for 18 to 22 hrs by broth microdilution method. In a few lines: (§2)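 Broth microdilution in Mueller-Hinton II broth following NCCLS recommendations; compounds dissolved in DMSO.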
Background: Broth dilution looks for growth in wells or tubes with falling amounts of substance.

The test system of test [3] is Nakaseomyces glabratus. The test can be described thus: Antifungal activity against Candida glabrata clinical isolates assessed as inhibition of microbial growth incubated for 24 hrs by broth microdilution method. The procedure, abridged: as §1
The test system of test [4] is Candida albicans. The test can be described thus: Antifungal activity against Candida albicans clinical isolates assessed as inhibition of microbial growth incubated for 24 hrs by broth microdilution method. In a few lines: as §1
Test [5] has as its system Proteus mirabilis. The test can be described thus: Antibacterial activity against Proteus mirabilis assessed as inhibition of microbial growth incubated for 18 to 22 hrs by broth microdilution method. In a few lines: as §2
Test [6] deals with Staphylococcus warneri. The test can be described thus: Antibacterial activity against Staphylococcus warneri assessed as inhibition of microbial growth incubated for 18 to 22 hrs by broth microdilution method. The procedure, abridged:
as §2

Test [7] deals with Klebsiella oxytoca. As to the kind of experiment: Antibacterial activity against Klebsiella oxytoca assessed as inhibition of microbial growth incubated for 18 to 22 hrs by broth microdilution method. The procedure, abridged: as §2
For test [8], the system named is Staphylococcus aureus. The test can be described thus: Antibacterial activity against Staphylococcus aureus assessed as inhibition of microbial growth incubated for 18 to 22 hrs by broth microdilution method. The procedure, abridged: as §2
Test [9] has as its system Candida tropicalis. As to the kind of experiment: Antifungal activity against Candida tropicalis clinical isolates assessed as inhibition of microbial growth incubated for 24 hrs by broth microdilution method. The procedure, abridged:
as §1

In test [10] the test system is Candida parapsilosis. As to the kind of experiment: Antifungal activity against Candida parapsilosis clinical isolates assessed as inhibition of microbial growth incubated for 24 hrs by broth microdilution method. Conditions: Lodderomyces parapsilosis. The procedure, abridged: as §1
In test [11] the test system is Pichia kudriavzevii. The test can be described thus: Antifungal activity against Candida krusei clinical isolates assessed as inhibition of microbial growth incubated for 24 hrs by broth microdilution method. In a few lines:
as §1

For test [12], the system named is Escherichia coli. As to the kind of experiment: Antibacterial activity against Escherichia coli assessed as inhibition of microbial growth incubated for 18 to 22 hrs by broth microdilution method. In a few lines:
as §2

Test [13] concerns Enterococcus faecalis. As to the kind of experiment: Antibacterial activity against Streptococcus faecalis assessed as inhibition of microbial growth incubated for 18 to 22 hrs by broth microdilution method. The procedure, abridged: as §2

On to `CCC/C(C)=N\N=C1\SCC(=O)N1Cc1ccccc1`, for which the MIC (in general, the smallest concentration in the dilution series that meets the test's criterion for growth inhibition) in test [1] was 32 mg/L; in test [2], at least 256 mg/L; in [3], 2 mg/L; in test [4], 8 mg/L; in test [5], at least 256 mg/L; in test [6], at least 256 mg/L. Also, the MIC is at least 256 mg/L in test [7]; at least 256 mg/L in [8]; 8 mg/L in test [9]; 8 mg/L in test [10]; 16 mg/L in test [11]; at least 256 mg/L in test [12]. Besides, in [13], the MIC was at least 256 mg/L.

As for `CC(C)=N/N=C1/SCC(=O)N1Cc1ccccc1`, the MIC is 256 mg/L in [1]; at least 256 mg/L in test [2]; 256 mg/L in test [3]; 256 mg/L in test [4]; at least 256 mg/L in test [5]; at least 256 mg/L in test [6]. Moreover, the MIC is at least 256 mg/L in test [7]; at least 256 mg/L in test [8]; 256 mg/L in [9]; 256 mg/L in [10]; 256 mg/L in test [11]; at least 256 mg/L in test [12]. Besides, in test [13], the MIC is at least 256 mg/L.

As for `CCC(CC)=N/N=C1/SCC(=O)N1Cc1ccccc1`, the MIC is 8 mg/L in [1]; at least 256 mg/L in test [2]; 2 mg/L in [3]; 32 mg/L in test [4]; at least 256 mg/L in test [5]; at least 256 mg/L in test [6]. For the same compound, the MIC is at least 256 mg/L in [7]; at least 256 mg/L in test [8]; 32 mg/L in test [9]; 8 mg/L in test [10]; 8 mg/L in test [11]; at least 256 mg/L in [12]. For the same compound, the MIC in test [13] is at least 256 mg/L.

For the compound `CC/C(C)=N\N=C1\SCC(=O)N1Cc1ccccc1`, the MIC is 32 mg/L in test [1]; at least 256 mg/L in [2]; 16 mg/L in [3]; 8 mg/L in test [4]; at least 256 mg/L in test [5]; at least 256 mg/L in [6]. For the same compound, the minimum inhibitory concentration (MIC) in test [7] is at least 256 mg/L; in test [8] it was at least 256 mg/L; in [9], 8 mg/L; in [10], 8 mg/L; in test [11], 16 mg/L; in test [12], at least 256 mg/L. Also, the MIC in test [13] is at least 256 mg/L.

Consider `C[C@@H]1[C@H](O)[C@@H](C)/C=C/C=C/C=C/C=C/C=C/C=C/C=C/[C@H](O[C@@H]2O[C@H](C)[C@@H](O)[C@H](N)[C@@H]2O)C[C@@H]2O[C@](O)(C[C@@H](O)C[C@@H](O)[C@H](O)CC[C@@H](O)C[C@@H](O)CC(=O)O[C@H]1C)C[C@H](O)[C@H]2C(=O)O` [AMPHOTERICIN B], for which the MIC turned out to be 2 mg/L in [1]; 4 mg/L in test [3]; 4 mg/L in test [4]; 2 mg/L in test [9]; 2 mg/L in test [10]; 4 mg/L in test [11].

Take `OC(Cn1cncn1)(Cn1cncn1)c1ccc(F)cc1F` [FLUCONAZOLE]: the MIC in test [1], in [3], in [4], in [9], in [10] and in test [11] was 2 mg/L each time.

Turning to `CC(=O)N1CCN(c2ccc(OCC3COC(Cn4ccnc4)(c4ccc(Cl)cc4Cl)O3)cc2)CC1` (configuration not stated) [KETOCONAZOLE], the minimum inhibitory concentration (MIC) in test [1] was 4 mg/L; in test [3], 2 mg/L; in [4], 2 mg/L; in [9] it was 2 mg/L; in test [10], 2 mg/L; in test [11] it was 4 mg/L.

For the compound `Clc1ccc(COC(Cn2ccnc2)c2ccc(Cl)cc2Cl)c(Cl)c1` (configuration not stated) [MICONAZOLE], the minimum inhibitory concentration (MIC) came out at 2 mg/L in [1]; 4 mg/L in [3]; 2 mg/L in test [4]; 2 mg/L in [9]; 4 mg/L in test [10]; 4 mg/L in [11].

For the compound `Clc1ccc(C(Cn2ccnc2)OCc2ccsc2Cl)c(Cl)c1` (configuration not stated) [TIOCONAZOLE], the minimal inhibitory concentration (MIC) in [1] was 4 mg/L; in test [3], 4 mg/L; in test [4] it was 8 mg/L; in test [9], 8 mg/L; in test [10], 8 mg/L; in test [11], 8 mg/L.
